Assay results of several laboratories.
Compare with care: the assays were run in different laboratories.
CA2: Carbonic anhydrase 2 (CA2, Homo sapiens, UniProt P00918)
OPRD1: Delta-type opioid receptor (OPRD1, Homo sapiens, UniProt P41143)

COc1ccc(S(=O)(=O)Oc2ccc(C=NNC(=O)c3ccc(F)cc3)cc2OC)cc1
IC50 (CA2; enzyme activity, inhibitor, absorbance): 23.2 nM

O=C1CCc2ccccc2O1
Ki (Carbonic anhydrase (Vibrio cholerae serotype O1, UniProt Q9KMP6); enzyme activity, inhibitor, stopped-flow): 8900 nM

COc1ccc2[nH]c(C)c(CC[N+](C)(C)C)c2c1
Ki (5-hydroxytryptamine receptor 3A (HTR3A, Homo sapiens, UniProt P46098); ligand displacement, radioligand): ~2600 nM

COc1ccc(S(=O)(=O)Oc2cc(OC)ccc2C=NNC(=O)c2ccc(F)cc2)cc1
IC50 (CA2; enzyme activity, inhibitor, absorbance): 141 nM

CNC(=O)c1ccc(-c2cnn3ccc(C(=O)N(C)c4ccc(Cl)c(C(=O)OC)c4)cc23)cc1
IC50 (Tyrosine-protein kinase ABL1 (ABL1, Homo sapiens, UniProt P00519); enzyme activity, inhibitor): > 30000 nM

CS(=O)(=O)c1ccc(C(=O)N[C@H]2CC[C@@]3(O)[C@H]4Cc5ccc(O)c6c5[C@@]3(CCN4CC3CC3)[C@H]2O6)s1
Ki (OPRD1; ligand displacement, radioligand; cell membranes): 27 nM

COC(=O)c1cc(N(C)C(=O)c2ccn3ncc(-c4ccc(C(=O)O)cc4)c3c2)ccc1Cl
IC50 (Receptor tyrosine-protein kinase erbB-2 (ERBB2, Homo sapiens, UniProt P04626); enzyme activity, inhibitor): > 30000 nM

O=C(N[C@H]1CC[C@@]2(O)[C@H]3Cc4ccc(O)c5c4[C@@]2(CCN3CC2CC2)[C@H]1O5)c1ccc(F)s1
Ki (OPRD1; ligand displacement, radioligand; cell membranes): 31.4 nM
